Rpn11 inh – Rpn11 (PSMD14) deubiquitinase inhibitors, primary screen, biochemical, fluorescence polarization, uHTS; inhibition, % at 20 µM; 360,000 tested, 0.59% active; 26S proteasome non-ATPase regulatory subunit 14 (Homo sapiens), O00487; AID 588493, 2011; human 26S proteasome, Ub4-pepOG fluorescence polarization; 20S core pre-blocked with epoxomicin;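 active = inhibition at 20 µM, scaled to each plate's controls, above about 33%, limit read from the data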
Target sequence (O00487 whole entry, looked up): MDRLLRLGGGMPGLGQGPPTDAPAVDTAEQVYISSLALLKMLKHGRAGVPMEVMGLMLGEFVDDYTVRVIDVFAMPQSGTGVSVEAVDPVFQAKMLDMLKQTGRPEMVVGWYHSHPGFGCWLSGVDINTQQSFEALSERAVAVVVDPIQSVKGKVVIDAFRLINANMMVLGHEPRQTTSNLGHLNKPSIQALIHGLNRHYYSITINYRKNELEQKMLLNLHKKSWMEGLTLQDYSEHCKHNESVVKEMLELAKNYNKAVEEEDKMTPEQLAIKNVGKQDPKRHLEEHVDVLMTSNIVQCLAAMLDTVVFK
LMPTP block – LMPTP phosphatase inhibitors, primary screen, biochemical, fluorescence intensity, uHTS; inhibition, % at 20 µM; recombinant LMPTP-A, OMFP fluorogenic substrate; 360,000 tested, 0.22% active; Low molecular weight phosphotyrosine protein phosphatase (Homo sapiens), P24666; AID 651560, 2012;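 active = compounds that cut the enzyme signal by at least half of the control window in the single-dose screen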
Target sequence (P24666 whole entry, looked up): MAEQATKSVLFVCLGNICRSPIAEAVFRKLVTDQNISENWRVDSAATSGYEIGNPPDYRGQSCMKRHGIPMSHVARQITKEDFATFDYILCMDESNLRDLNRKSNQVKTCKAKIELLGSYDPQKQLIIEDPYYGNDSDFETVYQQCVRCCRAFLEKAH
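Test system: LMPTP-A, protein tyrosine phosphatase of low molecular weight; Input: 0.625 nM enzyme; Incubation: 50 min dark incubation at room temperature; Signal: endpoint fluorescence intensity from OMFP dephosphorylation; Read-out basis: % inhibition versus control wells.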
DNMT1 block – human DNMT1 methyltransferase inhibitors, primary screen, biochemical, molecular beacon, fluorescence, HinP1I cleavage, uHTS | DNA (cytosine-5)-methyltransferase 1 (Homo sapiens), P26358 | inhibition (reported as % activation of signal), % at 10 µM | 360,000 tested, 0.83% active; in the data active = inhibition above about 50%
Scp-1 inhibitor – Scp-1 phosphatase inhibitors, primary screen, biochemical, colorimetric, uHTS; Carboxy-terminal domain RNA polymerase II polypeptide A small phosphatase 1 (Homo …; inhibition, % at 20 µM; AID 493091, 2011; Recombinant Scp1, phosphopeptide, malachite green phosphate absorbance; 340,000 tested, 0.88% active;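 active = inhibition above about 50% at 20 µM, limit read from the data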
Target sequence (Q9GZU7 76-261 limits assumed): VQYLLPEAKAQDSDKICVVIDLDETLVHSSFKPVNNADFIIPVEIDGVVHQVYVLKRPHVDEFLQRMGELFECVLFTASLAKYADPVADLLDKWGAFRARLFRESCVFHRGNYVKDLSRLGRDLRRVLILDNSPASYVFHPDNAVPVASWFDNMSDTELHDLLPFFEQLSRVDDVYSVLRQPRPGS
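Test system: SCP-1 phosphatase catalytic domain, residues 76-261 | Compound dosing: One concentration, 20 µM, with 1.0% DMSO | Schedule: 45 min room-temperature reaction, 5 min colour, 30 min stabiliser | Detection: Absorbance at 630 nm | Read-out basis: % inhibition of SCP-1 phosphate liberation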
STEP inh – STEP phosphatase inhibitors, primary screen, biochemical, fluorescence intensity, uHTS; 360,000 tested, 0.25% active; recombinant STEP, OMFP fluorogenic substrate; inhibition, % at 20 µM; Tyrosine-protein phosphatase non-receptor type 5 (Homo sapiens), P54829;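 active = inhibition at 20 µM, scaled per plate between control wells, above about 37%, limit read from the data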
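material = STEP tyrosine phosphatase | reagent = fluorogenic phosphatase substrate OMFP at 25 µM final | doses = single compound dose of 20 µM, 1% DMSO final | schedule = 20 min reaction, room temperature, in the dark | measured by = fluorescence, 480/540 nm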
Scp1 confirm – Scp-1 phosphatase inhibitors, retest, confirmation, biochemical, colorimetric, single concentration; shares compounds with Scp-1 inhibitor; recombinant SCP-1 catalytic domain, phosphate release, malachite green absorbance; inhibition, % at 20 µM; 2,500 tested, 61% active;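 active = inhibition of at least 30% at 20 µM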
Scp-1 MG ctr – colorimetric readout interference by compounds, confirmation, artefact control for Scp-1 inhibitor project, biochemical, single concentration | apparent inhibition (interference), % at 20 µM | shares compounds with Scp-1 inhibitor | 2,500 tested, under 10 active | AID 540313, 2011 | Colorimetric interference counterscreen, malachite green absorbance 630 nm;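 active = inhibition of at least 30% at 20 µM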;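 note: compounds added after enzyme reaction finished so only phosphate colour detection is probed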
Scp-1 Tm shift – Scp-1 binding by thermal shift, confirmation, orthogonal assay for Scp-1 inhibitor project, biophysical, differential scanning fluorimetry. shares compounds with Scp-1 inhibitor. Recombinant SCP1, Sypro Orange thermal shift Tm. thermal shift relative to vanadate control, % at 40 µM. 1,500 tested, 25% active;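 active = substances whose mean melting-temperature shift, as a percentage of the reference inhibitor's shift, reaches about 5.3%, limit read from the data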
DNMT1 confirm – DNMT1 methyltransferase inhibitor retest, confirmation, biochemical, molecular beacon, fluorescence, single concentration; shares compounds with DNMT1 block; DNMT1 molecular beacon HinP1I cleavage; inhibition, % at 10 µM; 2,300 tested, 8% active; AID 602385, 2012;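 active = average inhibition of at least 30% in the single-concentration confirmation test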
Beacon interf – counter-screen for DNMT1 inhibitors: spectral interference; shares compounds with DNMT1 block; DNMT1 molecular beacon spectral interference counterscreen, fluorescence 485/520; activation (fluorescence interference), % at 10 µM; 2,300 tested, 1% active; AID 602387;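 active = activation of at least 30% at 10 µM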;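 note: DNMT1 catalytic domain with a HinP1I cleavage step and a FAM/dabcyl DNA beacon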
Rpn11 inh conf – Rpn11 (PSMD14) deubiquitinase inhibitors, confirmation, biochemical, fluorescence polarization, single concentration; inhibition, % at 20 µM; AID 602318, 2012; 1,900 tested, 29% active; purified human 26S proteasome, Ub4-pepOG fluorescence polarization; proteasome pretreated with epoxomicin; shares compounds with Rpn11 inh
MMP-2 inh – MMP-2 enzyme inhibition, confirmation, counter-screen for RPN11 inhibitor project, biochemical, fluorescence, single concentration; shares compounds with Rpn11 inh; recombinant MMP-2, FRET peptide cleavage fluorescence; inhibition, % at 20 µM; 1,900 tested, 4% active; AID 602330, 2012;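 note: human MMP-2 activated beforehand with APMA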
Thrombin inh – bovine thrombin protease inhibition, confirmation, counter-screen for Rpn11 inhibitor project, biochemical, fluorescence polarization, single concentration; shares compounds with Rpn11 inh; bovine thrombin cleavage of Ub4-pepOG; inhibition, % at 20 µM; 1,900 tested, 13% active; AID 602333, 2012;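 active = mean inhibition at least 40% at 20 µM, or signal 3 deviations below plate average, so some actives read negative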
STEP inh conf – STEP phosphatase inhibitor hit confirmation, biochemical, fluorescence intensity, single concentration. shares compounds with STEP inh. recombinant STEP, OMFP fluorogenic substrate. inhibition, % at 20 µM. 520 tested, 32% active; call rule not given here
A number is an active result; - = inactive; . = not tested or not shown; + = active, no number. Sampled rows, rich in hits. Any-hit rate of the full collection: about 2%. Cut-off read from the data, not from the text of the source, unless noted: active = inhibition above about 40%; inactive = the rest.

SMILES	Rpn11 inh	LMPTP block	DNMT1 block	Scp-1 inhibitor	STEP inh	Scp1 confirm	Scp-1 MG ctr	Scp-1 Tm shift	STEP inh conf	others
COCCN(CC(=O)Nc1cccc(C)c1C)C(=O)c1oc2ccccc2c1C	-	-	-	-	-	.	.	.	.
CC1=C(C(=O)OC(C)C)C(c2ccc(Cl)cc2)n2c(s/c(=C\c3ccc(OCC(=O)O)cc3)c2=O)=N1 (stereo unspecified)	.	-	86	56	-	49	-	-	52
Cc1ccc(S(=O)(=O)Cc2ccc(C(=O)O)o2)cc1	-	-	89	86	55	50	-	7.9	50	DNMT1 confirm=-;Beacon interf=-
Cc1c(C)n(C(=O)CSc2nc3ccccc3[nH]2)c2ccccc12	-	-	100	98	84	60	-	5.8	52	DNMT1 confirm=-;Beacon interf=-
CCOc1cc(/C=C2/NC(=O)NC2=O)cc(Br)c1OCc1ccc(C(=O)O)cc1	-	56	-	73	96	88	-	-	-
Cc1cc(C)c(S(=O)(=O)N2CCCCC2CCNC(=O)C(=O)NCc2cccnc2)c(C)c1 (stereo unspecified)	-	-	-	-	-	.	.	.	.
Cc1ccc(-c2nc3c(c(=O)c4ccccc4n3C)c(=O)n2-c2ccc(F)cc2)cc1	-	-	-	-	-	.	.	.	.
CCN(CC(=O)Nc1cc(Cl)ccc1C)C(=O)C1COc2ccccc2O1 (stereo unspecified)	-	-	-	-	-	.	.	.	.
O=C1NC(=Nc2cccnc2)S/C1=C/c1ccc(F)cc1	-	-	-	87	61	50	-	-	-
COc1cc(/C=C2\SC(=S)N(CCC(=O)Nc3ccc(O)cc3)C2=O)cc(OC)c1OC	-	-	-	-	-	.	.	.	.
C=CCN1C(=O)C(=Cc2ccc3c(c2)CCC3)SC1=S	-	-	-	.	-	.	.	.	.
O=C(Nc1cccc([N+](=O)[O-])c1)Nc1cccs1	-	-	-	-	-	.	.	.	.
Cn1c2ccccc2c(=O)c2c(=O)n(-c3ccc(F)cc3)c(-c3cccs3)nc21	-	-	-	101	44	54	-	-	-
CC(C)Oc1ccc(C(=O)NCC(=O)N2CCN(S(=O)(=O)/C=C/c3ccccc3)CC2)cc1	-	-	-	-	-	.	.	.	.
Cc1ccc(-n2c(C)cc(/C=C3/C(=N)N4C(c5ccccc5)=CSC4=NC3=O)c2C)cc1	-	-	-	-	-	.	.	.	.
CCN(CC)c1ccc(C=C2C(=O)OC3(CCCCC3)OC2=O)cc1	.	-	-	-	-	.	.	.	.
N=c1c2ccccc2nnn1-c1ccc(C(F)(F)F)cc1	-	68	-	73	94	62	-	-	-
CNS(=O)(=O)c1ccc(NC(=O)c2cncc(Br)c2)cc1	-	-	-	-	-	.	.	.	.
CNc1ccccc(-c2ccc3cc4c(cc3n2)OCO4)c1=O	-	-	-	-	-	.	.	.	.
CC(CNc1ccccc1O)C(=O)O (stereo unspecified)	-	-	64	73	-	43	-	-	.	DNMT1 confirm=-;Beacon interf=-
O=C(O)c1ccc(/C=N/NC(=O)c2cc3c(ccc4ccccc43)o2)cc1	-	67	-	79	98	71	-	-	-
Nc1cc2c(cc1Br)-c1c(C(=O)O)cccc1C2O (stereo unspecified)	-	-	-	-	-	.	.	.	.
O=C(NN=C1c2ccccc2-c2ccccc21)c1ccccn1	94	-	-	73	-	-	-	.	.	Rpn11 inh conf=60;MMP-2 inh=-;Thrombin inh=-
O=C(O)CSc1nc2sc3c(c2c(=O)n1Cc1ccccc1)CCCCC3	-	-	-	-	-	.	.	.	.
O=C1c2cccc3cccc(c23)C(=O)N1c1ccc2ncccc2c1	136	-	-	101	100	74	-	-	-	Rpn11 inh conf=41;MMP-2 inh=-;Thrombin inh=-
COc1ccc(Nc2c(CCc3ccccc3)nc3nc(C)cc(C)n23)cc1	.	-	.	.	.	.	.	.	.
CC(=O)NC1=NC(=O)/C(=C/c2cc(C)n(-c3cccc(C(=O)O)c3)c2C)S1	136.1	-	93.2	71.8	-	53.1	-	5.3	.	Rpn11 inh conf=+;MMP-2 inh=40.4;Thrombin inh=136.5
C=CCNC(=S)N1CCN(c2cc3c(cc2F)c(=O)c(C(=O)O)cn3CC)CC1	-	-	-	-	-	.	.	.	.
O=C(O)C(S)C(S)C(=O)O (stereo unspecified)	-	-	86	96	50	65	-	-	101

Source: PubChem (Sanford-Burnham Center for Chemical Genomics)
